Assay results published in ChEMBL document CHEMBL1949561, “Synthesis and triplex-forming ability of oligonucleotides bearing 1-substituted 1H-1,2,3-triazole nucleobases” (Bioorg Med Chem, 2011).

What was measured:
Assay type in all cases: nucleic-acid assay
Nucleic Acid [1] = test: Binding affinity to 5'-GCTAAAAAGATAGAGAGATCG-3'/5'- CGATCTCTCTATCTTTTTAGC-3' double stranded DNA assessed as melting temperature at 1.5 uM in sodium phosphate buffer at pH 7 by UV spectrophotometric analysis
How it was run: (§1)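 UV melting of triplexes between each modified TFO and the 21-bp duplex target, in 7 mM sodium phosphate buffer (pH 7.0), 140 mM KCl and 10 mM MgCl₂. Each oligonucleotide at 1.5 µM final. Absorbance followed at 260 nm from 5 °C to 85 °C, scanned at 0.5 °C/min, to give Tm.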

Nucleic Acid [2] = test: Binding affinity to 5'-GCTAAAAAGACAGAGAGATCG-3'/5'- CGATCTCTCTGTCTTTTTAGC-3' double stranded DNA assessed as change in melting temperature at 1.5 uM in sodium phosphate buffer at pH 7 by UV spectrophotometric analysis
Nucleic Acid [3] = test: Binding affinity to 5'-GCTAAAAAGAGAGAGAGATCG-3'/5'- CGATCTCTCTCTCTTTTTAGC-3' double stranded DNA assessed as melting temperature at 1.5 uM in sodium phosphate buffer at pH 7 by UV spectrophotometric analysis; how it was run: as §1
Nucleic Acid [4] = test: Binding affinity to 5'-GCTAAAAAGAAAGAGAGATCG-3'/5'- CGATCTCTCTTTCTTTTTAGC-3' double stranded DNA assessed as melting temperature at 1.9 uM in sodium cacodylate buffer at pH 6.8 by UV spectrophotometric analysis
How it was run: (§2)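 Each oligonucleotide at 1.9 µM final. Absorbance at 260 nm recorded from 5 °C to 85 °C at 0.5 °C/min; Tm taken from the melting profile.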

Nucleic Acid [5] = test: Binding affinity to 5'-GCTAAAAAGAAAGAGAGATCG-3'/5'- CGATCTCTCTTTCTTTTTAGC-3' double stranded DNA assessed as melting temperature at 1.5 uM in sodium phosphate buffer at pH 7 by UV spectrophotometric analysis; how it was run: as §1
Nucleic Acid [6] = test: Binding affinity to 5'-GCTAAAAAGACAGAGAGATCG-3'/5'- CGATCTCTCTGTCTTTTTAGC-3' double stranded DNA assessed as melting temperature at 1.9 uM in sodium cacodylate buffer at pH 6.8 by UV spectrophotometric analysis; how it was run: as §2
Nucleic Acid [7] = test: Binding affinity to5'-GCTAAAAAGACAGAGAGATCG-3'/5'- CGATCTCTCTGTCTTTTTAGC-3' double stranded DNA assessed as melting temperature at 1.5 uM in sodium phosphate buffer at pH 7 by UV spectrophotometric analysis; how it was run: as §1
Nucleic Acid [8] = test: Binding affinity to 5'-GCTAAAAAGAGAGAGAGATCG-3'/5'- CGATCTCTCTCTCTTTTTAGC-3' double stranded DNA assessed as melting temperature at 1.9 uM in sodium cacodylate buffer at pH 6.8 by UV spectrophotometric analysis; how it was run: as §2
Nucleic Acid [9] = test: Binding affinity to 5'-GCTAAAAAGATAGAGAGATCG-3'/5'- CGATCTCTCTATCTTTTTAGC-3' double stranded DNA assessed as melting temperature at 1.9 uM in sodium cacodylate buffer at pH 6.8 by UV spectrophotometric analysis; how it was run: as §2

With Cc1cn([C@H]2C[C@H](OP(=O)(O)OC[C@H]3O[C@@H](n4cc(C)c(=O)[nH]c4=O)C[C@@H]3OP(=O)(O)OC[C@H]3O[C@@H](n4cc(C)c(N)nc4=O)C[C@@H]3OP(=O)(O)OC[C@H]3O[C@@H](n4cc(C)c(=O)[nH]c4=O)C[C@@H]3OP(=O)(O)OC[C@H]3O[C@@H](n4cc(C)c(N)nc4=O)C[C@@H]3OP(=O)(O)OC[C@H]3O[C@@H](n4cc(C)c(=O)[nH]c4=O)C[C@@H]3OP(=O)(O)OC[C@H]3O[C@@H](c4cn(-c5ccccc5)nn4)C[C@@H]3OP(=O)(O)OC[C@H]3O[C@@H](n4cc(C)c(=O)[nH]c4=O)C[C@@H]3OP(=O)(O)OC[C@H]3O[C@@H](n4cc(C)c(N)nc4=O)C[C@@H]3OP(=O)(O)OC[C@H]3O[C@@H](n4cc(C)c(=O)[nH]c4=O)C[C@@H]3OP(=O)(O)OC[C@H]3O[C@@H](n4cc(C)c(=O)[nH]c4=O)C[C@@H]3OP(=O)(O)OC[C@H]3O[C@@H](n4cc(C)c(=O)[nH]c4=O)C[C@@H]3OP(=O)(O)OC[C@H]3O[C@@H](n4cc(C)c(=O)[nH]c4=O)C[C@@H]3OP(=O)(O)OC[C@H]3O[C@@H](n4cc(C)c(=O)[nH]c4=O)C[C@@H]3O)[C@@H](COP(=O)(O)O[C@H]3C[C@H](n4cc(C)c(=O)[nH]c4=O)O[C@@H]3CO)O2)c(=O)nc1N as the molecule, how does the Tm (Nucleic Acid [1]) read?
Its Tm is 17 °C.

And the ΔTm (Nucleic Acid [2])?
The ΔTm was 8 °C.

And the Tm (Nucleic Acid [3])?
The Tm was less than 10 °C.

And the Tm (Nucleic Acid [4])?
The Tm was 19 °C.

What about the Tm (Nucleic Acid [5]) of the same molecule?
The Tm was less than 10 °C.

And the Tm (Nucleic Acid [6])?
Its Tm is 29 °C.

And the Tm (Nucleic Acid [7])?
Its Tm is 25 °C.

And the Tm (Nucleic Acid [8])?
The Tm was 17 °C.

What about the Tm (Nucleic Acid [9]) of the same molecule?
The Tm was 23 °C.
